Experimental data reported in ChEMBL document CHEMBL1125361, “Effect of modification of the basic residues of dynorphin A-(1-13) amide on kappa opioid receptor selectivity and opioid activity” (J Med Chem, 1992).
pKi: −log10 of the molar value.

How the values were obtained:
[1] = target: Opioid receptor (mu and kappa) (Cavia porcellus, UniProt P41144+P97266); assay: Opioid receptor activity in guinea pig ileum; assay type: functional, tissue-based
Method in brief: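 Isolated guinea pig ileum in tissue bath, agonist dose-response curves. When norbinaltorphimine was used, the antagonist was added 10 min before the agonist dose-response determination.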

Cavia porcellus = organism: Cavia porcellus; assay: Potency was evaluated in guinea pig ileum relative to Dynorphin A.; assay type: functional
Method in brief: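 Isolated guinea pig ileum; agonist dose–response curves were determined. In the experiments using norbinaltorphimine, the antagonist was added to the tissue bath 10 min before the agonist dose–response curve was run.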

[2] = target: Kappa-type opioid receptor (Cavia porcellus, UniProt P41144); assay: Inhibition of [3H]- bremazocine to opioid receptor kappa of guinea pig […] membranes was determined
Sequence of Kappa-type opioid receptor (P41144 whole entry): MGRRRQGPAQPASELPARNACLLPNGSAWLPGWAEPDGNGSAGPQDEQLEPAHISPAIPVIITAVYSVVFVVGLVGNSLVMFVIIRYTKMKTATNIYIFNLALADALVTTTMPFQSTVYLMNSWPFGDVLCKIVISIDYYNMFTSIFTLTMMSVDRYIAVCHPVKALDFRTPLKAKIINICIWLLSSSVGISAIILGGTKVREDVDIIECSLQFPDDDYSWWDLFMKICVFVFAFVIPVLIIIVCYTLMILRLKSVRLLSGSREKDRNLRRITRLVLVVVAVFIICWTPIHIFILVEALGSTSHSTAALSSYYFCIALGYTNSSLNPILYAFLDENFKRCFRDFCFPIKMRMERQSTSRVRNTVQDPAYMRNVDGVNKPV
Method in brief: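 Guinea pig cerebellar membranes labelled with [3H]bremazocine at 4 °C with bestatin and 100 nM DAMGO present. Nonspecific binding defined with 1 μM Dyn A-(1-13)NH2. Ki from Cheng-Prusoff using KD 0.0549 nM for [3H]bremazocine.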

[3] = target: Delta-type opioid receptor (Rattus norvegicus, UniProt P33533); assay: Inhibition of [3H]DPDPE to opioid receptor delta of rat fore brain membranes was determined; assay type: cell membranes, Membrane
Sequence of Delta-type opioid receptor (P33533 whole entry): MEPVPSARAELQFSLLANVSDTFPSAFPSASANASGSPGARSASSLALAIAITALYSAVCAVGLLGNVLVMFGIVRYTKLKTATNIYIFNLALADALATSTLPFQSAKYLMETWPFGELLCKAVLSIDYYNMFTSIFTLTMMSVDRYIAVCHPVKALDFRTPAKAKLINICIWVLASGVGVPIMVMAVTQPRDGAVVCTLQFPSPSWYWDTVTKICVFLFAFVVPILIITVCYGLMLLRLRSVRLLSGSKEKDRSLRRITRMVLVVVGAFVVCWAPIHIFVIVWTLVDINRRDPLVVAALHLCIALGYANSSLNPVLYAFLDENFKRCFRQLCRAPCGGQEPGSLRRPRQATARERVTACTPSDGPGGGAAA
Method in brief: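 [3H]DPDPE displacement from rat forebrain membranes at 4 °C, peptidase inhibitors included. Nonspecific binding taken with 10 μM unlabeled DPDPE. Cheng-Prusoff Ki using KD 7.63 nM.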

Mu-type opioid receptor = Mu-type opioid receptor (Rattus norvegicus, UniProt P33535); assay: Inhibition of [3H]DAMGO to opioid receptor mu of rat fore brain membranes was determined; assay type: cell membranes, Membrane
Sequence of Mu-type opioid receptor (P33535 whole entry): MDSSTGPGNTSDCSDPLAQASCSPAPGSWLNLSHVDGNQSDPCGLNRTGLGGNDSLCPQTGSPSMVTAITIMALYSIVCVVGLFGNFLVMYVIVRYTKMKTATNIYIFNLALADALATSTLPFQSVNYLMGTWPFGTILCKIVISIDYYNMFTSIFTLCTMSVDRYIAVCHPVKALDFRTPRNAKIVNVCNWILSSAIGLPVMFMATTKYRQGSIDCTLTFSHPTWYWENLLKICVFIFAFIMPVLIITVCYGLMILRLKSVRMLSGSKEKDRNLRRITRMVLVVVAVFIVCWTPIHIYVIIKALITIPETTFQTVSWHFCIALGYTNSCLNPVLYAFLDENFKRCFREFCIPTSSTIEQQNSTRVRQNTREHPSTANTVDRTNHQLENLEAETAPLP
Method in brief: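 Rat forebrain membranes with [3H]DAMGO at 4 °C in presence of peptidase inhibitors. Nonspecific binding defined by 10 μM levorphanol. Ki derived via Cheng-Prusoff, KD 0.314 nM.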

Row | Compound | IC50 [1] [nM] | Relative potency (Cavia porcellus) [%] | pKi [2] | pKi [3] | pKi (Mu-type opioid receptor)
1 | H-YGGFLRKIRPKLK-NH2 [listing 1 of 2 here] | 0.19 | 122 |  |  | 
2 | H-YGGFLRK(Ac)IRPKLK-NH2 | 0.34 | 69 | 9.85 | 8.96 | 9.74
3 | H-YGGFLK(Ac)RIRPKLK-NH2 | 0.64 | 37 | 10.62 | 9.38 | 10.74
4 | CC[C@H](C)[C@H](NC(=O)[C@H](CCCN=C(N)N)NC(=O)[C@H](CCCN=C(N)N)NC(=O)[C@H](CC(C)C)NC(=O)[C@H](Cc1ccccc1)NC(=O)CNC(=O)CNC(=O)[C@@H](N)Cc1ccc(O)cc1)C(=O)N[C@@H](CCCN=C(N)N)C(=O)N1CCC[C@H]1C(=O)N[C@@H](CCCCNC(C)=O)C(=O)N[C@@H](CC(C)C)C(=O)N[C@@H](CCCCN)C(N)=O | 0.16 | 148 | 10.28 | 9.35 | 10.52
5 | CC[C@H](C)[C@H](NC(=O)[C@H](CCCN=C(N)N)NC(=O)[C@H](CCCN=C(N)N)NC(=O)[C@H](CC(C)C)NC(=O)[C@H](Cc1ccccc1)NC(=O)CNC(=O)CNC(=O)[C@@H](N)Cc1ccc(O)cc1)C(=O)N[C@@H](CCCCNC(C)=O)C(=O)N1CCC[C@H]1C(=O)N[C@@H](CCCCN)C(=O)N[C@@H](CC(C)C)C(=O)N[C@@H](CCCCN)C(N)=O | 0.26 | 91 | 11.38 | 8.89 | 10.37
6 | CC[C@H](C)[C@H](NC(=O)[C@H](CCCN=C(N)N)NC(=O)[C@H](CCCN=C(N)N)NC(=O)[C@H](CC(C)C)NC(=O)[C@H](Cc1ccccc1)NC(=O)CNC(=O)CNC(=O)[C@@H](N)Cc1ccc(O)cc1)C(=O)N[C@@H](CCCN=C(N)N)C(=O)N1CCC[C@H]1C(=O)N[C@@H](CCCCN)C(=O)N[C@@H](CC(C)C)C(=O)N[C@@H](CCCCNC(C)=O)C(N)=O | 0.19 | 126 | 9.82 | 8.34 | 10.21
7 | H-YGGFLRRIKPKLK-NH2 [listing 1 of 2 here] |  |  | 11.17 | 8.72 | 10.34
8 | CC[C@H](C)[C@H](NC(=O)[C@H](CCCN=C(N)N)NC(=O)[C@H](CCCN=C(N)N)NC(=O)[C@H](CC(C)C)NC(=O)[C@H](Cc1ccccc1)NC(=O)CNC(=O)CNC(=O)[C@@H](N)Cc1ccc(O)cc1)C(=O)N[C@@H](CCCN=C(N)N)C(=O)N1CCC[C@H]1C(=O)N[C@@H](CCCCN)C(=O)N[C@@H](CC(C)C)C(=O)N[C@@H](CCCCN)C(N)=O | 0.24 | 100 | 10.64 | 8.72 | 9.40
9 | H-YGGFLKRIRPKLK-NH2 [listing 1 of 2 here] | 0.25 | 94 |  |  | 
10 | H-YGGFLRKIRPKLK-NH2 [listing 2 of 2 here] |  |  | 10.68 | 8.80 | 10.26
11 | H-YGGFLKRIRPKLK-NH2 [listing 2 of 2 here] |  |  | 10.70 | 8.23 | 10.12
12 | H-YGGFLRRIKPKLK-NH2 [listing 2 of 2 here] | 0.27 | 89 |  |  | 
